pIC50, pKi: −log10 of the molar value. Activity calls are given as the source filed them. No cut-off for these calls is given here.
What was measured:
[1] = molecular target: T1, Transcriptional enhancer factor TEF-3 (Homo sapiens, UniProt Q15561); assay: Binding affinity to TEAD4 in human HCT-116 cells assessed as change in melting temperature at 50 uM after 10 mins by […]; format: cell-based
How it was run: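 CETSA in HCT116 lysates (PBS, 0.04% NP-40, freeze–thaw lysis, 100,000g clearing; 1 mg/mL protein): compound at 50 μM or DMSO for 10 min at room temperature, aliquots heated across a temperature range, recentrifuged 100,000g at 4 °C for 25 min. Soluble TEAD4 detected by immunoblot with anti-TEAD4 antibody; melting temperature from turning point of fitted curves.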

[2] = molecular target: T1, Transcriptional enhancer factor TEF-3; assay: Inhibition of FITC-labeled palmitate tracer binding to N-terminal His6-tagged human TEAD4 (217 to 434 residues) expressed in Escherichia coli BL21-CodonPlus (DE3)-RIPL cells preincubated for 10 mins followed by FITC-labeled palmitate tracer addition and measured after 1 hr by fluorescence assay
How it was run: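 FP competition in 25 mM HEPES, 150 mM NaCl, pH 6.5: serially diluted compound preincubated 10 min at room temperature with nonacylated hTEAD4, then FITC-palmitate tracer added (final 50 nM protein, 10 nM tracer); shaken 1 h at room temperature, FP at Ex/Em 485/535 nm. Tracer Kd from saturation binding.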

[3] = molecular target: Transcriptional enhancer factor TEF-3 (Mus musculus) (UniProt Q62296); assay: Binding affinity to nonacylated mouse TEAD4 assessed as line broadening at Phe408 residue at 0.5 mM by 1H-15N HSQC spectra analysis
How it was run: (§1)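 1H–15N HSQC of 13C/15N-labeled mTEAD4, deacylated with hydroxylamine; spectra with DMSO or compound (0.5 mM) recorded at 37 °C on a 600 MHz cryoprobe instrument in 20 mM HEPES pH 7.3, 150 mM NaCl, 1 mM DTT; spectra overlaid.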

[4] = molecular target: T1, Transcriptional enhancer factor TEF-3; assay: Binding affinity to nonacylated N-terminal His6-tagged human TEAD4 (217 to 434 residues) expressed in Escherichia coli BL21-CodonPlus (DE3)-RIPL cells assessed as melting temperature at 80 uM after 10 mins by SYPRO orange dye-based differential scanning fluorimetry method (reference value: 41 degreeC)
[5] = molecular target: Transcriptional enhancer factor TEF-3 (Mus musculus) (UniProt Q62296); assay: Binding affinity to nonacylated mouse TEAD4 assessed as line broadening at Phe386 residue at 0.5 mM by 1H-15N HSQC spectra analysis; how it was run: as §1
[6] = molecular target: T1, Transcriptional enhancer factor TEF-3; assay: Binding affinity to acylated N-terminal His6-tagged human TEAD4 (217 to 434 residues) expressed in Escherichia coli BL21-CodonPlus (DE3)-RIPL cells assessed as covalent adduct formation at 8 equiv after 1 hr by ESI-MS spectrophotometric analysis
How it was run: (§2)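 Whole-protein ESI–MS: 1 μM hTEAD4 incubated 1 h at room temperature with 8 equiv compound in 25 mM HEPES, 150 mM NaCl, pH 6.5; centrifuged, injected via online desalting column to UPLC-MS; masses deconvoluted to detect adducts.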

[7] = molecular target: T1, Transcriptional enhancer factor TEF-3; assay: Inhibition of FITC-labeled palmitate tracer binding to N-terminal His6-tagged human TEAD4 (217 to 434 residues) expressed in Escherichia coli BL21-CodonPlus (DE3)-RIPL cells assessed as ratio of Kinact to Ki measured after 1 to 24 hrs by fluorescence assay; conditions: time hrs 1-24
[8] = molecular target: T1, Transcriptional enhancer factor TEF-3; assay: (§3) Binding affinity to nonacylated N-terminal His6-tagged human TEAD4 (217 to 434 residues) expressed in Escherichia coli BL21-CodonPlus (DE3)-RIPL cells assessed as inhibition of protein-FAM-YAP (50 to 100 residues) interaction preincubated for 10 mins followed by FAM YAP addition and measured after 1 hr by fluorescence assay
How it was run: (§4)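 FP competition in PBS pH 7.5: serially diluted compound preincubated 10 min at room temperature with TEAD4 protein, then FAM-YAP50–100 added; shaken 1 h at room temperature, FP read at Ex/Em 485/535 nm. Final FAM/protein: nonacylated hTEAD4 2 nM/5 nM; acylated hTEAD4 3 nM/15 nM. Compound stocks 10 mM in DMSO. IC50 from curve fitting.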

[9] = molecular target: T1, Transcriptional enhancer factor TEF-3; assay: Inhibition of CPM binding to N-terminal His6-tagged human TEAD4 (217 to 434 residues) expressed in Escherichia coli BL21-CodonPlus (DE3)-RIPL cells preincubated for 10 mins followed by CPM addition and measured after 1 hr by fluorescence assay; conditions: read-out: IC50(app)
[10] = molecular target: T1, Transcriptional enhancer factor TEF-3; assay: Binding affinity to nonacylated N-terminal His6-tagged human TEAD4 (217 to 434 residues) expressed in Escherichia coli BL21-CodonPlus (DE3)-RIPL cells at 8 equiv after 1 hr by ESI-MS spectrophotometric analysis; how it was run: as §2
[11] = molecular target: Transcriptional enhancer factor TEF-1 (Homo sapiens, UniProt P28347); assay: Inhibition of CPM binding to nonacylated N-terminal His6/GST-tagged human TEAD1 (209 to 426 residues) expressed in Escherichia coli BL21-CodonPlus (DE3)-RIPL cells preincubated for 10 mins followed by CPM addition and measured after 1 hr by fluorescence assay
[12] = molecular target: T1, Transcriptional enhancer factor TEF-3; assay: Inhibition of CPM binding to nonacylated N-terminal His6-tagged human TEAD4 (217 to 434 residues) expressed in Escherichia coli BL21-CodonPlus (DE3)-RIPL cells assessed as ratio of Kinact to Ki measured after 1 to 24 hrs by fluorescence assay; conditions: time hrs 1-24
[13] = molecular target: T1, Transcriptional enhancer factor TEF-3; assay: Reversible inhibition of CPM binding to nonacylated N-terminal His6-tagged human TEAD4 (217 to 434 residues) expressed in Escherichia coli BL21-CodonPlus (DE3)-RIPL cells measured after 1 to 24 hrs by fluorescence assay
Mus musculus [14] = species on record: Mus musculus; assay: Binding affinity to N-terminal His6-tagged mouse TEAD4 Cys360Ser mutant assessed as inhibition of protein-FAM-YAP (50 to 100 residues) interaction preincubated for 10 mins followed by FAM YAP addition and measured after 1 hr by fluorescence assay; conditions: time 70.0 min
How it was run: (§5)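 FP competition in PBS pH 7.5 with mTEAD4 Cys360Ser or Cys360Ala mutant: serially diluted compound preincubated 10 min at room temperature with protein, then FAM-YAP50–100 added (final 10 nM FAM / 50 nM protein for each mutant); shaken 1 h at room temperature, FP read at Ex/Em 485/535 nm.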

[15] = molecular target: T1, Transcriptional enhancer factor TEF-3; assay: as §3, with “to” for “to nonacylated”; conditions: time 70.0 min; how it was run: as §4
Mus musculus [16] = species on record: Mus musculus; assay: Binding affinity to N-terminal His6/MBP-tagged mouse TEAD4 (209 to 427 residues) Cys360Ala mutant expressed in Escherichia coli BL21-CodonPlus (DE3)-RIPL cells assessed as inhibition of protein-FAM-YAP (50 to 100 residues) interaction preincubated for 10 mins followed by FAM YAP addition and measured after 1 hr by fluorescence assay; conditions: time 70.0 min; how it was run: as §5
[17] = molecular target: T1, Transcriptional enhancer factor TEF-3; assay: Inhibition of CPM binding to N-terminal His6-tagged human TEAD4 (217 to 434 residues) expressed in Escherichia coli BL21-CodonPlus (DE3)-RIPL cells at 12.5 uM preincubated for 10 mins followed by CPM addition and measured after 1 hr by fluorescence assay relative to control; conditions: time 70.0 min
[18] = molecular target: T1, Transcriptional enhancer factor TEF-3; assay: Inhibition of TEAD4 in HEK293 cells assessed as reduction in ANKRD1 mRNA expression at 1 uM measured after 6 hrs by SYBR green dye based RT-PCR analysis relative to control; format: cell-based
How it was run: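 HEK293 cells treated with DMSO or compound for 6 h; ANKRD1 mRNA measured by RT-qPCR relative to the DMSO control.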

T1 sequence (Q15561 whole entry): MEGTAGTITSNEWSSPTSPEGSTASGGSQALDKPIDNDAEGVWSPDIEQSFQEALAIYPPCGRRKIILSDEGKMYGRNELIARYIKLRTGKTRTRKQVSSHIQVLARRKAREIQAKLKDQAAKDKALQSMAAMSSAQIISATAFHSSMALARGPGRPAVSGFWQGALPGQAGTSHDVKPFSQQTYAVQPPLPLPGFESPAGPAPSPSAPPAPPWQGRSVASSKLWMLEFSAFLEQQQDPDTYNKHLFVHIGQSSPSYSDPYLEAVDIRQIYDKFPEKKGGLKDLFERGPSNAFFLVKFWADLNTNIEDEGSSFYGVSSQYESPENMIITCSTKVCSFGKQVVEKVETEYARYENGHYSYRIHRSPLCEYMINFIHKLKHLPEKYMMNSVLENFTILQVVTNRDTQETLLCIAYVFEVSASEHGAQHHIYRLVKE
Sequence of Transcriptional enhancer factor TEF-3 (Mus musculus) (Q62296 whole entry, the tested form may be a part): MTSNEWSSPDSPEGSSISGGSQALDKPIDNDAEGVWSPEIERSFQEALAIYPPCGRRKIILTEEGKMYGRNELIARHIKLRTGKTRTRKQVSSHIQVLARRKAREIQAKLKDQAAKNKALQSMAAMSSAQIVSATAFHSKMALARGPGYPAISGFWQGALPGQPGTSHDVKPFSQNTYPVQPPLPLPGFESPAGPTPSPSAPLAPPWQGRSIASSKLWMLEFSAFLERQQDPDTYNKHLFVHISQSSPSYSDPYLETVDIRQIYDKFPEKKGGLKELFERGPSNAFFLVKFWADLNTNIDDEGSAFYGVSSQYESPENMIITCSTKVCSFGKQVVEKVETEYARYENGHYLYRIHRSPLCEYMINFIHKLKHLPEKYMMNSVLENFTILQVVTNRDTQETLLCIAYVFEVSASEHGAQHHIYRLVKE
Sequence of Transcriptional enhancer factor TEF-1 (P28347 whole entry, the tested form may be a part): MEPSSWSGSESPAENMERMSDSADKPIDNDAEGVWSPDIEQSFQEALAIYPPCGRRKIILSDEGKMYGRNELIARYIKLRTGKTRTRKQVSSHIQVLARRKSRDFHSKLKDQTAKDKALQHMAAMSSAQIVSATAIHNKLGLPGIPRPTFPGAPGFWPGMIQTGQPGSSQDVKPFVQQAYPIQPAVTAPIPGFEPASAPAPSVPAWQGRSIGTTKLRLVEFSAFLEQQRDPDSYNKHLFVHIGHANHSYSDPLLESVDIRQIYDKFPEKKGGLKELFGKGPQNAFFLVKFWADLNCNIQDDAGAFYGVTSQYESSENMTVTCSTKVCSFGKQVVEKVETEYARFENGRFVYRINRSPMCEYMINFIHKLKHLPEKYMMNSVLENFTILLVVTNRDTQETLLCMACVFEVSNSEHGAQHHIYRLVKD

O=c1cc(CO)oc(C(Nc2ccccc2)c2ccccc2)c1O (stereo not drawn)
ΔTm [1]: 3.3 °C | pIC50 [2]: 6.70 | Activity [3]: Active | Tm [4]: 36 °C | Activity [5]: Active | Activity [6]: inactive | Ratio [7]: 4 | pIC50 [8]: 7.15 | pIC50 [9]: 5.64 | Activity [10]: Active | pIC50 [11]: 5.59 | Ratio [12]: 8.3 | pKi [13]: 5.59 | inhibition (Mus musculus [14]): inactive | inhibition [15]: inactive | inhibition (Mus musculus [16]): inactive | inhibition [17]: > 50% | inhibition [18]: 90%
